Here are results for two molecules from ChEMBL document CHEMBL3627646, “Synthesis and biological activity of amino acid derivatives of avarone and its model compound” (Bioorg Med Chem, 2015).

≈ marks a conversion by molar mass, not a printed value.

One data set deals with Bacillus subtilis. Nature of the data set: Antibacterial activity against Bacillus subtilis ATCC 6633 after 24 hrs by microbroth double dilution method. The data set is classed as functional. The settings on record: ATCC 6633, 24 h. A digest of the protocol: (§1)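 Microbroth double dilution in Mueller Hinton broth; compound stock 10 mg/mL in DMSO serially halved across rows. Wells inoculated with 10 μL culture at 10^6 cells/mL, incubated 37 °C for 24 h. Amikacin row as positive control, DMSO row as negative control. MIC taken as lowest concentration inhibiting bacterial growth.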
In general terms: Dilution methods test growth across graded concentrations, often in twofold steps.
The MIC is the smallest concentration in the dilution series that meets the test's criterion for growth inhibition. `CC(C)(C)C1=CC(=O)C=C(NCC(=O)O)C1=O` had a minimal inhibitory concentration (MIC) of 1320 µM (≈ 313 µg/mL).
`CC(C)(C)C1=CC(=O)C=C(N[C@@H](Cc2c[nH]c3ccccc23)C(=O)O)C1=O` yielded an MIC of 1710 µM (≈ 626 µg/mL).

In another data set the test system is Micrococcus luteus. Nature of the data set: Antibacterial activity against Micrococcus luteus ATCC 4698 after 24 hrs by microbroth double dilution method. The data set is classed as functional. The settings on record: ATCC 4698, 24 h. A digest of the protocol:
as §1
`CC(C)(C)C1=CC(=O)C=C(NCC(=O)O)C1=O` showed an MIC of 662 µM (≈ 157 µg/mL).
Still for that read-out and setting: under `CC(C)(C)C1=CC(=O)C=C(N[C@@H](Cc2c[nH]c3ccccc23)C(=O)O)C1=O` stands 1710 µM (≈ 626 µg/mL).

The next data set deals with HeLa. Nature of the data set: Cytotoxicity against human HeLa cells assessed as cell survival after 72 hrs by MTT assay.
Conditions: not given
The data set is classed as functional, cell-based. A digest of the protocol: (§2)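 Cells seeded (HeLa 2000, MDA-MB-453 3000, others 5000 per well), treated 24 h later (K562 after 2 h). Five double-diluted final concentrations, 200–12.5 μM, from 10 mM DMSO stocks, in RPMI-1640 with 10% FBS, pH 7.2, 72 h. MTT 4 h at 37 °C, SDS added, A570 read next day. Survival relative to medium control; IC50 from survival curves; triplicate; cisplatin positive control.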
For orientation: Formazan colour is commonly taken as a measure of viable cells.
In general, IC50 refers to the concentration that gives 50% inhibition. For `CC(C)(C)C1=CC(=O)C=C(NCC(=O)O)C1=O`, the IC50 was determined as 132 µM.
As for `CC(C)(C)C1=CC(=O)C=C(N[C@@H](Cc2c[nH]c3ccccc23)C(=O)O)C1=O`, the IC50 turned out to be 106 µM.

A further data set deals with Clostridium sporogenes. Description: Antibacterial activity against Clostridium sporogenes ATCC 19404 after 24 hrs by microbroth double dilution method. Type of data set: functional. Conditions: ATCC 19404, 24 h. Put shortly: as §1
Regarding `CC(C)(C)C1=CC(=O)C=C(NCC(=O)O)C1=O`, inhibition of growth (MIC) required 2640 µM (≈ 626 µg/mL).
The same measure, in the same setting: under `CC(C)(C)C1=CC(=O)C=C(N[C@@H](Cc2c[nH]c3ccccc23)C(=O)O)C1=O` stands 1710 µM (≈ 626 µg/mL).

Another data set relates to Escherichia coli. Description: Antibacterial activity against Escherichia coli ATCC 25922 after 24 hrs by microbroth double dilution method. The data set is classed as functional. Conditions: ATCC 25922, 24 h. Put shortly:
as §1
In turn, `CC(C)(C)C1=CC(=O)C=C(NCC(=O)O)C1=O` came in with an MIC of 662 µM (≈ 157 µg/mL).
The same measure, in the same setting: under `CC(C)(C)C1=CC(=O)C=C(N[C@@H](Cc2c[nH]c3ccccc23)C(=O)O)C1=O` stands 1710 µM (≈ 626 µg/mL).

Another data set deals with Proteus hauseri. Nature of the data set: Antibacterial activity against Proteus hauseri ATCC 13315 after 24 hrs by microbroth double dilution method. The data set is classed as functional. Conditions: ATCC 13315, 24 h. Put shortly:
as §1
Consider `CC(C)(C)C1=CC(=O)C=C(NCC(=O)O)C1=O`, for which the minimum inhibitory concentration (MIC) turned out to be 2640 µM (≈ 626 µg/mL).
In turn, `CC(C)(C)C1=CC(=O)C=C(N[C@@H](Cc2c[nH]c3ccccc23)C(=O)O)C1=O` yielded an MIC of 1710 µM (≈ 626 µg/mL).

For another data set, the system named is Salmonella enterica. Description: Antibacterial activity against Salmonella enterica ATCC 13076 after 24 hrs by microbroth double dilution method. Type of data set: functional. Conditions: ATCC 13076, 24 h. Put shortly:
as §1
As to `CC(C)(C)C1=CC(=O)C=C(NCC(=O)O)C1=O`, the MIC was found to be 2640 µM (≈ 626 µg/mL).
Consider `CC(C)(C)C1=CC(=O)C=C(N[C@@H](Cc2c[nH]c3ccccc23)C(=O)O)C1=O`, for which 1710 µM (≈ 626 µg/mL) was the least that counted as inhibitory (MIC). This MIC lies about 1.5-fold lower than the previous one.

A further data set deals with MRC5. Nature of the data set: Cytotoxicity against human MRC5 cells assessed as cell survival after 72 hrs by MTT assay. Type of data set: cell-based. Conditions: MRC5, 72 h. A digest of the protocol:
as §2
Regarding `CC(C)(C)C1=CC(=O)C=C(NCC(=O)O)C1=O`, the half-inhibitory concentration (IC50) is > 200 µM.
In the case of `CC(C)(C)C1=CC(=O)C=C(N[C@@H](Cc2c[nH]c3ccccc23)C(=O)O)C1=O`, the IC50 is > 200 µM.

The next data set has as its system K562. Nature of the data set: Cytotoxicity against human K562 cells assessed as cell survival after 72 hrs by MTT assay. Type of data set: functional, cell-based. The settings on record: K562, 72 h. A digest of the protocol:
as §2
`CC(C)(C)C1=CC(=O)C=C(NCC(=O)O)C1=O`: the concentration for half-maximal inhibition (IC50) was found to be 85 µM.
Turning to `CC(C)(C)C1=CC(=O)C=C(N[C@@H](Cc2c[nH]c3ccccc23)C(=O)O)C1=O`, the concentration for half-maximal inhibition (IC50) came to 25 µM.

For a further data set, the system named is A549. Nature of the data set: Cytotoxicity against human A549 cells assessed as cell survival after 72 hrs by MTT assay. Conditions: A549, 72 h. Type of data set: functional, cell-based. A digest of the protocol:
as §2
In the case of `CC(C)(C)C1=CC(=O)C=C(NCC(=O)O)C1=O`, the IC50 was > 200 µM.
As for `CC(C)(C)C1=CC(=O)C=C(N[C@@H](Cc2c[nH]c3ccccc23)C(=O)O)C1=O`, the half-maximal inhibitory concentration (IC50) is 198 µM.

Another data set concerns Staphylococcus aureus. Description: Antibacterial activity against Staphylococcus aureus ATCC 6538 after 24 hrs by microbroth double dilution method. Type of data set: functional. The settings on record: ATCC 6538, 24 h. Put shortly: as §1
The molecule `CC(C)(C)C1=CC(=O)C=C(NCC(=O)O)C1=O` came in with an MIC of 662 µM (≈ 157 µg/mL).
`CC(C)(C)C1=CC(=O)C=C(N[C@@H](Cc2c[nH]c3ccccc23)C(=O)O)C1=O` returned a minimum inhibitory concentration (MIC) of 855 µM (≈ 313 µg/mL).

A further data set deals with Kocuria rhizophila. Description: Antibacterial activity against Kocuria rhizophila ATCC 9341 after 24 hrs by microbroth double dilution method. The data set is classed as functional. Conditions: ATCC 9341, 24 h. A digest of the protocol:
as §1
Consider `CC(C)(C)C1=CC(=O)C=C(NCC(=O)O)C1=O`, for which the MIC amounted to 2640 µM (≈ 626 µg/mL).
On to `CC(C)(C)C1=CC(=O)C=C(N[C@@H](Cc2c[nH]c3ccccc23)C(=O)O)C1=O`, for which the MIC was found to be 1710 µM (≈ 626 µg/mL).

A further data set concerns Aspergillus brasiliensis. Description: Antifungal activity against Aspergillus brasiliensis ATCC 16404 after 24 hrs by microbroth double dilution method. Type of data set: functional. The settings on record: ATCC 16404, 24 h.
`CC(C)(C)C1=CC(=O)C=C(NCC(=O)O)C1=O` had a minimum inhibitory concentration (MIC) of 2640 µM (≈ 626 µg/mL).
In the case of `CC(C)(C)C1=CC(=O)C=C(N[C@@H](Cc2c[nH]c3ccccc23)C(=O)O)C1=O`, inhibition of growth (MIC) required 1410 µM (≈ 516 µg/mL).

Another data set deals with Micrococcus flavus. Description: Antibacterial activity against Micrococcus flavus ATCC 10240 after 24 hrs by microbroth double dilution method. The data set is classed as functional. Conditions: ATCC 10240, 24 h. A digest of the protocol:
as §1
In the case of `CC(C)(C)C1=CC(=O)C=C(NCC(=O)O)C1=O`, the MIC is 2640 µM (≈ 626 µg/mL). In other words, the millimolar range.
On the same count and under the same terms, for `CC(C)(C)C1=CC(=O)C=C(N[C@@H](Cc2c[nH]c3ccccc23)C(=O)O)C1=O` the value was 1710 µM (≈ 626 µg/mL).

Another data set relates to Saccharomyces cerevisiae. Description: Antifungal activity against Saccharomyces cerevisiae ATCC 9763 after 24 hrs by microbroth double dilution method. Conditions: ATCC 9763, 24 h. Type of data set: functional.
`CC(C)(C)C1=CC(=O)C=C(NCC(=O)O)C1=O` registered an MIC of 662 µM (≈ 157 µg/mL).
Same read-out and setting: under `CC(C)(C)C1=CC(=O)C=C(N[C@@H](Cc2c[nH]c3ccccc23)C(=O)O)C1=O` stands 213 µM (≈ 78.1 µg/mL).

The test system of the next data set is Pseudomonas aeruginosa. Nature of the data set: Antibacterial activity against Pseudomonas aeruginosa ATCC 9027 after 24 hrs by microbroth double dilution method. Type of data set: functional. The settings on record: ATCC 9027, 24 h. Put shortly: as §1
Molecule `CC(C)(C)C1=CC(=O)C=C(NCC(=O)O)C1=O` had a minimum inhibitory concentration (MIC) of 662 µM (≈ 157 µg/mL).
In turn, `CC(C)(C)C1=CC(=O)C=C(N[C@@H](Cc2c[nH]c3ccccc23)C(=O)O)C1=O` displayed a minimum inhibitory concentration (MIC) of 1710 µM (≈ 626 µg/mL).

A further data set concerns Artemia salina. Nature of the data set: Cytotoxicity in Brine shrimp assessed as nauplii mortality after 24 hrs. The settings on record: in vivo. Type of data set: organism-based. A digest of the protocol:
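Artemia salina eggs hatched in aerated tap water with dried yeast at 18–20 °C under illumination for 48 h, and freshly hatched nauplii were used. Compounds in DMSO (0.01–1 mg) were added to 950 µL artificial seawater containing 10–20 nauplii, with 5% final DMSO. After 24 h under illumination at room temperature, dead and surviving nauplii were counted and statistically analysed.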
A word on the LC50: it is the concentration that kills 50% of the test population. With `CC(C)(C)C1=CC(=O)C=C(NCC(=O)O)C1=O`, the LC50 was 197.4 ppm.

Test system in the next data set: not listed separately
Nature of the data set: Cytotoxicity against human Fem-X cells assessed as cell survival after 72 hrs by MTT assay. The data set is classed as functional, cell-based.
Conditions: not given
Put shortly:
as §2
On to `CC(C)(C)C1=CC(=O)C=C(NCC(=O)O)C1=O`, for which the IC50 came out at 34.3 µM.
On the same count and under the same terms, under `CC(C)(C)C1=CC(=O)C=C(N[C@@H](Cc2c[nH]c3ccccc23)C(=O)O)C1=O` stands 34.7 µM.

A further data set deals with MDA-MB-453. Nature of the data set: Cytotoxicity against human MDA-MB-453 cells assessed as cell survival after 72 hrs by MTT assay. Type of data set: functional, cell-based. Conditions: MDA-MB-453, 72 h. A digest of the protocol:
as §2
As to `CC(C)(C)C1=CC(=O)C=C(NCC(=O)O)C1=O`, the IC50 was determined as 171 µM.
Same read-out and setting: under `CC(C)(C)C1=CC(=O)C=C(N[C@@H](Cc2c[nH]c3ccccc23)C(=O)O)C1=O` stands 120 µM.

In another data set the test system is Candida albicans. Description: Antifungal activity against Candida albicans ATCC 10231 after 24 hrs by microbroth double dilution method. The data set is classed as functional. The settings on record: ATCC 10231, 24 h.
`CC(C)(C)C1=CC(=O)C=C(NCC(=O)O)C1=O` returned an MIC of 662 µM (≈ 157 µg/mL).
Take `CC(C)(C)C1=CC(=O)C=C(N[C@@H](Cc2c[nH]c3ccccc23)C(=O)O)C1=O`: the minimum inhibitory concentration (MIC) is 213 µM (≈ 78.1 µg/mL).
